Screens deposited in PubChem by several laboratories.
SR-BI DiI-HDL act – SR-BI HDL lipid transfer activation. CHO ldlA[mSR-BI] cells, DiI-HDL uptake fluorescence, 3 h; 100 = double the neutral-control signal. activation, % at 12.5 µM. 320,000 compounds, 0.096% hits. AID 504775;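 active means mean replicate activation of at least 60% and every replicate at or above 60%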
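Material: SR-BI-overexpressing, LDLR-lacking CHO cells | Dosing: Single compound concentration, delivered by pin transfer | Probe or stimulus: Labelled HDL, 10 µg/mL | Signal: Bottom-read cell fluorescence after medium removal, ex 550/em 595 nm | Schedule: 3 h, 37 °C | Evaluation: HDL uptake via cellular fluorescence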
dFosB act-1 – activators of mouse delta FosB homodimer; 340,000 compounds, 0.99% hits; AID 493131; purified delta FosB, TAMRA-CDK5 oligo fluorescence polarization; percent of positive-control signal above neutral wells; activation, % at 25 µM; P13346;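 active means mean activation above about 17%, with every replicate also reaching it, limit read from the data, passing the limit was not always enough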
SR-BI HDL uptake – inhibitors of mouse SR-BI mediated HDL lipid uptake | 320,000 compounds, 0.96% hits | AID 488896 | inhibition, % at 12.5 µM | ldlA[mSR-BI] CHO cells, DiI-HDL uptake fluorescence, 3 h;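 active means mean replicate inhibition of at least 70% and a set share of replicates each scoring 70 or more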
PKA-R2B act – activates the human PKA-R2B holoenzyme complex; PKA-R2B holoenzyme dissociation, Cy5-IP20 fluorescence polarization; R2B truncated from residue 108, S112A mutant; 0% DMSO only, 100% 113 µM cGMP; P22694+P31323; activation, % at 11.4 µM; 340,000 compounds, 0.079% hits;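 active means activation above a cutoff set at the mean over all compounds plus 3 SD, cut at about 18% in these data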;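 further: higher means more holoenzyme dissociation and a rise in polarization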
PKA-R1A activ – PKA-R1A complex activation | P00514+P68181 | PKA-R1A dissociation, Cy5-IP20 fluorescence polarization; scaled: DMSO 0%, 113 µM cGMP 100% | activation, % at 11.4 µM | 340,000 compounds, 0.083% hits | AID 504707;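 active means percent activation above the mean of all tested compounds plus 3 SD, cut at about 19% in these data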;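 further: higher means more PKAc released from R1A so a rise in polarization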
CDK5 inh – CDK5/p35 (human) kinase inhibition; Q00535+Q15078; Recombinant CDK5/p35, ADP-Glo luminescence, 60 min; inhibition, % at 10 µM; 330,000 compounds, 0.01% hits;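 active means highest replicate inhibition of at least 50% and at least 75% of replicates reaching 50%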
Target sequence (Q00535 whole entry, looked up): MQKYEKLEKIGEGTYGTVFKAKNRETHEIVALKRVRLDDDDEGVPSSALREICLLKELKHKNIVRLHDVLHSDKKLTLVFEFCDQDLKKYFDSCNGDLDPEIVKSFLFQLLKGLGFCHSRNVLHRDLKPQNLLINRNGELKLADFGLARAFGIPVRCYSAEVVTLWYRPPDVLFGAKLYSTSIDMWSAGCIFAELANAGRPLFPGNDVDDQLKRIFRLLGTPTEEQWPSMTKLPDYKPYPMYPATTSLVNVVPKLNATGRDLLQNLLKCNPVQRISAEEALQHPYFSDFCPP
Target sequence (Q15078 whole entry, looked up): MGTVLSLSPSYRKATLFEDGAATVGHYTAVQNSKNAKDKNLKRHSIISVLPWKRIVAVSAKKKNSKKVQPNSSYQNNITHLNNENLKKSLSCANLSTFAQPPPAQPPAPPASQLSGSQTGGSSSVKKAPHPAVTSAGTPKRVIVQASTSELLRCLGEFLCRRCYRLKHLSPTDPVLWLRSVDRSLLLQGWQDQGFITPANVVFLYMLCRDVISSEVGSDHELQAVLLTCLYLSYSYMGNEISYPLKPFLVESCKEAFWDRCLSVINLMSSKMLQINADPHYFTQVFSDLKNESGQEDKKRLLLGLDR
dFosB act-2 – enhances mouse delta FosB homodimer binding to DNA; shares compounds with dFosB act-1; purified delta FosB, TAMRA-CDK5 oligo fluorescence polarization; normalised: neutral wells 0, positive control 100; activation, % at 24.9 µM; 2,400 tested, under 10 active; AID 588690;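 active means highest replicate activation at or above 34% and every replicate reaching that threshold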;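 further: higher polarization means more probe DNA bound by delta FosB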
Hits are given with their value; 0 = inactive; ? = inconclusive; - = no result given. This is a sample that favours compounds with a hit; in the whole collection about 2.1% have one here.

SMILES | SR-BI DiI-HDL act | dFosB act-1 | SR-BI HDL uptake | PKA-R2B act | PKA-R1A activ | CDK5 inh | dFosB act-2
COc1ccc(CCNC(=O)CN2C(=O)NC3(CCCCC3C)C2=O)cc1 (configuration not stated) | 0 | 0 | 0 | 0 | 0 | 0 | -
Cc1c(C(=O)Nc2ccc(-c3nnc4n3CCCCC4)cc2)oc2c1ccc1ccccc12 | 0 | 32 | 0 | 0 | 0 | 0 | 0
Cc1ccc(S(=O)(=O)N2CCN(C(=O)COC(=O)COc3ccccc3C(C)C)CC2)c(C)c1 | 0 | 0 | 0 | 0 | 0 | 0 | -
CCN(CC)S(=O)(=O)c1ccc(=O)n(CC(=O)N2CCCc3cc(C)ccc32)c1 | 0 | 0 | 0 | 0 | 0 | 0 | -
CCC(=O)Nc1ccc(NC(=O)c2oc3ccccc3c2C)cc1 | 0 | 0 | 0 | 0 | 0 | 0 | -
COc1ccc(C(=O)Nc2nc(-c3ccccc3)c(C(C)=O)s2)c(OC)c1 | 0 | 31.9 | 0 | 0 | 0 | 0 | 0
COc1ccc(NC(=O)C2CCCN2C(=O)NC2CCCCC2)c(OC)c1 (configuration not stated) | 0 | 0 | 0 | 0 | 0 | 0 | -
COc1ccc(CNC(=O)C(NS(=O)(=O)c2ccc3c(c2)CCCN3C(C)=O)C(C)C)cc1 (configuration not stated) | 0 | 0 | 0 | 0 | 0 | 0 | -
C#CCn1c(=NC(=O)c2sc3ccccc3c2Cl)sc2cc(S(N)(=O)=O)ccc21 | 0 | 77 | 0 | 0 | 0 | 0 | 0
Nc1nonc1-n1nnc(C(=O)N/N=C/c2ccc3c(c2)OCO3)c1-c1ccccc1 | 0 | 18.0 | 0 | 0 | 0 | 0 | 0
C#CCn1c(=NC(=O)c2ccc(S(=O)(=O)N3CCc4ccccc4C3)cc2)sc2cc(S(N)(=O)=O)ccc21 | 0 | 51 | 0 | 0 | 0 | 0 | 0
O=C(Cc1csc(Nc2nc(=S)[nH]c3ccccc23)n1)NCc1ccccc1Cl | 0 | 49 | 0 | 0 | 0 | 0 | 0
CN(C)CCNC(=S)Nc1cccc(Cl)c1 | 0 | 0 | 0 | 0 | 0 | 0 | -
Cc1ccc(-n2c(-c3ccc(Br)cc3)c[n+]3c2CCc2ccc4cccnc4c2-3)cc1 | 0 | 25.6 | 0 | 0 | 0 | 0 | ?
O=C(COC(=O)c1cc(=O)[nH]c2ccccc12)NCc1ccc(Cl)cc1 | 0 | 57 | 0 | 0 | 0 | 0 | 0
Cc1ccc(S(=O)(=O)N/N=C/c2cc(Br)c(C)o2)cc1 | 0 | 0 | 0 | 0 | 0 | 0 | -
Cc1ccc(S(=O)(=O)c2cn(CC(=O)Nc3ccccc3)c3ccc(F)cc3c2=O)cc1 | 0 | 29.5 | 0 | 0 | 0 | 0 | 0
Cc1ccc2nc(NC(=O)c3ccc(Cl)s3)sc2c1 | 0 | 26 | 0 | 0 | 0 | 0 | 0
C/C(=N\NC(=O)c1c(Cl)c(C)nn1C)c1cccc(NC(=O)c2cccc(F)c2)c1 | 0 | 0 | 0 | 0 | 0 | 0 | -
Cc1ccccc1C(=O)Nc1nnc(CC(=O)N/N=C/c2ccco2)s1 | - | 40 | - | 0 | 0 | 0 | 0
CSc1ccc(S(=O)(=O)NCC(=O)OCCOc2ccccc2)cc1[N+](=O)[O-] | 0 | 27.5 | 0 | 0 | 0 | 0 | 0
O=C(Nc1cccnc1)c1cc(-c2ccc(Cl)cc2)on1 | - | 0 | - | 0 | 0 | 0 | -
Nc1nonc1-n1nnc(C(=O)N/N=C/c2ccc(Br)cc2)c1-c1ccc2c(c1)OCO2 | 0 | 20.8 | 0 | 0 | 0 | 0 | 0
Cc1cc(NC(=O)CSc2nc3cc(C)c(C)cc3cc2C)no1 | - | 0 | - | 0 | 0 | 0 | -
CCn1c(SCC(=O)Nc2ccc(C(C)=O)cc2)nc2c([nH]c3ccccc32)c1=O | 0 | 33 | 0 | 0 | 0 | 0 | 0
Cc1ccccc1NC(=O)c1sc2nc(N3CCOCC3)c3c(c2c1N)CCCC3 | 0 | 0 | 0 | 0 | 0 | - | -
CC(C)C1Nc2ccc(C(=O)O)cc2C2C=CCC21 (configuration not stated) | 0 | 0 | 0 | 0 | 0 | 0 | -
